In brackets after ≈: the same amount, converted by molar mass. Activity calls are given as the source filed them. No cut-off for these calls is given here.
Tests used:
[1] = tested on: Nakaseomyces glabratus; assay: Antifungal activity against Candida glabrata ATCC 66032 assessed as reduction in fungal cell growth incubated for 48 hrs by MTT based broth double dilution method; type: functional; conditions: ATCC 66032, 48 h
Method in brief: (§1)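 Broth double-dilution in Casitone broth. Starter cultures were grown 24 or 48 h at 37 °C, 5% CO₂, diluted 1:100, and added to serial two-fold dilutions at 64 to 0.007 µg/mL. Final inoculum was 5 x 10^4 to 5 x 10^5 CFU/mL; DMSO was 0.0012–1.3%. Plates were incubated at 37 °C, 5% CO₂, then MTT was added for 2 h. MIC followed CLSI M27-A3. Triplicates, two independent experiments.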

[2] = tested on: Meyerozyma guilliermondii; assay: Antifungal activity against Candida guilliermondii T-47 assessed as reduction in fungal cell growth incubated for 24 hrs by MTT based broth double dilution method; type: functional; conditions: T-47, 24 h; method in brief: as §1
[3] = tested on: Nakaseomyces glabratus; assay: Antifungal activity against Candida glabrata ATCC 2001 assessed as reduction in fungal cell growth incubated for 24 hrs by MTT based broth double dilution method; type: functional; conditions: ATCC 2001, 24 h; method in brief: as §1
[4] = tested on: Nakaseomyces glabratus; assay: Antifungal activity against Candida glabrata ATCC 66032 assessed as reduction in fungal cell growth incubated for 24 hrs by MTT based broth double dilution method; type: functional; conditions: ATCC 66032, 24 h; method in brief: as §1
[5] = tested on: Candida albicans; assay: Antifungal activity against Candida albicans SN152 assessed as reduction in fungal cell growth incubated for 24 hrs by MTT based broth double dilution method; type: functional; conditions: SN152, 24 h; method in brief: as §1
[6] = tested on: Nakaseomyces glabratus; assay: Antifungal activity against Candida glabrata 192 assessed as reduction in fungal cell growth incubated for 48 hrs by MTT based broth double dilution method; type: functional; conditions: Nakaseomyces glabratus, 192, 48 h; method in brief: as §1
[7] = tested on: Candida albicans; assay: Antifungal activity against Candida albicans SN152 assessed as reduction in fungal cell growth incubated for 48 hrs by MTT based broth double dilution method; type: functional; conditions: SN152, 48 h; method in brief: as §1
[8] = tested on: HEK-293T; assay: Cytotoxicity against human HEK293T cells assessed as reduction in cell viability at 5 to 50 uM incubated for 24 hrs by XTT assay; type: cell-based
Method in brief: (§2)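 HEK-293T were grown in DMEM with 10% FBS; HepG2 in RPMI with 15% FBS; both at 37 °C, 5% CO₂. Cells (4000 HepG2 or 7000 HEK-293T per well) were seeded on poly-D-lysine wells. After 24 h the medium was renewed and compounds added at 5–50 µM from 1 mM stocks in 10% DMSO/0.3% Tween/PBS. After 24 h more, XTT was added for 2 h at 37 °C; absorbance was read at 475 nm against 660 nm reference.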

[9] = Cytotoxicity against human HEK293T cells assessed as reduction in cell viability at 5 to 50 uM incubated for 24 hrs by XTT assay relative to control; type: cell-based, HEK-293T; conditions: HEK293T cells, read-out: INH
Method in brief: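 HEK-293T cells were grown in DMEM with 10% FBS, 1% NEAA, 1% pyruvate and pen-strep-nystatin at 37 °C and 5% CO2. 7000 cells/well were seeded on poly-D-lysine-coated wells. After 24 h the medium was renewed and compounds were added at 5–50 µM from 1 mM stocks in 10% DMSO/0.3% Tween/PBS. After 24 h, XTT was added for 2 h at 37 °C, with absorbance read at 475 nm (reference 660 nm).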

[10] = tested on: Nakaseomyces glabratus; assay: Antifungal activity against Candida glabrata 192 assessed as reduction in fungal cell growth incubated for 24 hrs by MTT based broth double dilution method; type: functional; conditions: Nakaseomyces glabratus, 192, 24 h; method in brief: as §1
[11] = tested on: Candida albicans; assay: Antifungal activity against Candida albicans P-87 assessed as reduction in fungal cell growth incubated for 24 hrs by MTT based broth double dilution method; type: functional; conditions: P-87, 24 h; method in brief: as §1
[12] = tested on: HepG2; assay: Cytotoxicity against human HepG2 cells assessed as reduction in cell viability at 5 to 50 uM incubated for 24 hrs by XTT assay; type: cell-based; conditions: hepg2, 24 h; method in brief: as §2
[13] = tested on: Candida parapsilosis; assay: Antifungal activity against Candida parapsilosis ATCC 90018 assessed as reduction in fungal cell growth incubated for 24 hrs by MTT based broth double dilution method; type: functional; conditions: Lodderomyces parapsilosis, ATCC 90018, 24 h; method in brief: as §1
[14] = tested on: Candida parapsilosis; assay: Antifungal activity against Candida parapsilosis ATCC 22019 assessed as reduction in fungal cell growth incubated for 24 hrs by MTT based broth double dilution method; type: functional; conditions: Lodderomyces parapsilosis, ATCC 22019, 24 h; method in brief: as §1
[15] = tested on: Candida albicans; assay: Antifungal activity against ERG11/ERG3 knocked out Candida albicans SN152 assessed as zone of inhibition at 25 ug […] by disk diffusion method; type: functional, organism-based
[16] = tested on: Candida albicans; assay: Antifungal activity against Candida albicans ATCC 90028 assessed as reduction in fungal cell growth incubated for 48 hrs by MTT based broth double dilution method; type: functional; conditions: ATCC 90028, 48 h; method in brief: as §1
[17] = tested on: Candida albicans; assay: Antifungal activity against Candida albicans SN152 assessed as zone inhibition at 25 ug incubated for 24 hrs by disk diffusion method; type: functional, organism-based
Method in brief: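 Strains were streaked on YPD agar and grown at 30 °C: 24 h for parental SN152, 48 h for the erg11ΔΔ erg3ΔΔ mutant. Colonies were suspended in PBS and adjusted to OD 0.02 (SN152) or 0.03 (mutant), then spread on Casitone plates. A 6-mm disk loaded with 25 µg compound was placed centrally. Plates were incubated at 30 °C and photographed after 24 h.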

[18] = Cytotoxicity against human HepG2 cells assessed as reduction in cell viability at 5 to 50 uM incubated for 24 hrs by XTT assay relative to control; type: cell-based; conditions: read-out: INH
Method in brief: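 HepG2 cells were maintained in RPMI with 15% FBS, 1% NEAA, 1% pyruvate and pen-strep-nystatin at 37 °C and 5% CO2. 4000 cells/well were plated on poly-D-lysine coating and given fresh medium after 24 h. Compounds were dosed at 5–50 µM from 1 mM stocks in 10% DMSO/0.3% Tween/PBS and incubated 24 h. Viability was read by XTT (2 h, 37 °C) at 475 nm against 660 nm.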

[19] = tested on: Candida dubliniensis; assay: Antifungal activity against Candida dubliniensis T-99 assessed as reduction in fungal cell growth incubated for 24 hrs by MTT based broth double dilution method; type: functional; conditions: T-99, 24 h; method in brief: as §1
[20] = tested on: Candida albicans; assay: Antifungal activity against Candida albicans ATCC 90028 assessed as reduction in fungal cell growth incubated for 24 hrs by MTT based broth double dilution method; type: functional; conditions: ATCC 90028, 24 h; method in brief: as §1
[21] = target: Cytochrome P450 3A4 (Homo sapiens, UniProt P08684); assay: Inhibition of recombinant human CYP3A4 using Luciferin-PPXE as substrate preincubated for 10 mins followed by NADPH addition measured after 15 mins by luminometric method; type: ADME
Cytochrome P450 3A4, sequence (P08684 whole entry): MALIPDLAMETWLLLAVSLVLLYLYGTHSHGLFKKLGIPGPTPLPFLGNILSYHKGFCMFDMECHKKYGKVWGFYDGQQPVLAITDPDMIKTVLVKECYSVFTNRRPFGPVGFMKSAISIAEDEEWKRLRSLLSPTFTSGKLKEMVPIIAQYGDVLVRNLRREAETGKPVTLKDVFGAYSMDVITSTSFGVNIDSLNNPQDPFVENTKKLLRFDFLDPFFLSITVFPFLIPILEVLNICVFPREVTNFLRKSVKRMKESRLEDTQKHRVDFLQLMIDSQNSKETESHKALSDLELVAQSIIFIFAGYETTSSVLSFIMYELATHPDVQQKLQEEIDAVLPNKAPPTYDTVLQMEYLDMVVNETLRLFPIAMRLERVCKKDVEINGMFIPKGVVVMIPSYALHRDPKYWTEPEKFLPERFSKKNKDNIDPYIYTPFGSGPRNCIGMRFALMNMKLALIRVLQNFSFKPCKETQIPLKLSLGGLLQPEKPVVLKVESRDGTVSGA
Method in brief: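 P450-Glo luminescent assay, Luciferin-PPXE substrate. Compound was mixed with membranes containing recombinant human CYP3A4; controls were vehicle with membranes lacking CYP3A4. After 10 min preincubation at 37 °C, NADPH regeneration reagent was added and the mixture kept 15 min at 37 °C. Luciferin detection reagent stopped the reaction; after 20 min at room temperature, luminescence was read. Duplicates.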

Row | Compound | MIC [1] [µg/mL] | MIC [2] [µg/mL] | MIC [3] [µg/mL] | MIC [4] [µg/mL] | MIC [5] [µg/mL] | MIC [6] [µg/mL] | MIC [7] [µg/mL] | Activity [8] | cytotoxicity at 24 h, up to 50 µM [9] [%] | MIC [10] [µg/mL] | MIC [11] [µg/mL] | Activity [12] | MIC [13] [µg/mL] | MIC [14] [µg/mL] | inhibition zone (IZ) [15] | MIC [16] [µg/mL] | cytotoxicity at 24 h, up to 50 µM [18] [%] | MIC [19] [µg/mL] | MIC [20] [µg/mL] | IC50 [21] [nM] | also measured
1 | OC(Cn1cncn1)(Cn1cncn1)c1ccc(F)cc1F [FLUCONAZOLE] | > 64 | 4 (≈ 13.1 µM) | 64 (≈ 209 µM) | 64 (≈ 209 µM) | 0.25 (≈ 0.816 µM) | 8 (≈ 26.1 µM) | 1 (≈ 3.27 µM) | Non-Toxic | < 40 | 8 (≈ 26.1 µM) | 0.25 (≈ 0.816 µM) | Non-Toxic | 1 (≈ 3.27 µM) | 2 (≈ 6.53 µM) | inactive | 0.5 (≈ 1.63 µM) | < 40 | 4 (≈ 13.1 µM) | 0.5 (≈ 1.63 µM) |  | inhibition zone (IZ) [17]: Active
2 | CCN(CC)c1ccc2cc(C(=O)NCC(O)(Cn3ccnc3)c3ccc(Cl)cc3Cl)c(=O)oc2c1 (racemic) | > 64 | 0.125 (≈ 0.236 µM) | 2 (≈ 3.78 µM) | 4 (≈ 7.56 µM) | 0.03 (≈ 0.0567 µM) | 1 (≈ 1.89 µM) | 0.06 (≈ 0.113 µM) | Toxic | < 40 | 0.25 (≈ 0.472 µM) | 0.03 (≈ 0.0567 µM) | Toxic | 0.015 (≈ 0.0283 µM) | 0.06 (≈ 0.113 µM) |  | 0.03 (≈ 0.0567 µM) | < 40 | 0.25 (≈ 0.472 µM) | 0.015 (≈ 0.0283 µM) | 127 | 
3 | CCC(CC)Oc1ccc2cc(C(=O)NCC(O)(Cn3ccnc3)c3ccc(Cl)cc3Cl)c(=O)oc2c1 (racemic) | > 64 | 0.25 (≈ 0.459 µM) | 2 (≈ 3.67 µM) | 2 (≈ 3.67 µM) | 0.06 (≈ 0.11 µM) | 1 (≈ 1.84 µM) | 0.06 (≈ 0.11 µM) | Non-Toxic | < 40 | 0.5 (≈ 0.918 µM) | 0.06 (≈ 0.11 µM) | Non-Toxic | 0.125 (≈ 0.23 µM) | 0.5 (≈ 0.918 µM) |  | 0.06 (≈ 0.11 µM) | < 40 | 0.25 (≈ 0.459 µM) | 0.03 (≈ 0.0551 µM) | 251 | 
4 | CCC(CC)Oc1ccc2cc(C(=O)NCC(O)(Cn3cncn3)c3ccc(Cl)cc3Cl)c(=O)oc2c1 (racemic) | > 64 | 0.5 (≈ 0.917 µM) | > 64 | > 64 | 0.06 (≈ 0.11 µM) | > 64 | 0.06 (≈ 0.11 µM) | Non-Toxic | < 40 | 2 (≈ 3.67 µM) | 0.03 (≈ 0.055 µM) | Non-Toxic | 0.25 (≈ 0.458 µM) | 0.5 (≈ 0.917 µM) |  | 0.06 (≈ 0.11 µM) | < 40 | 0.5 (≈ 0.917 µM) | 0.06 (≈ 0.11 µM) | ≥ 2500 | 
5 | CC(=O)N1CCN(c2ccc(OCC3COC(Cn4ccnc4)(c4ccc(Cl)cc4Cl)O3)cc2)CC1 (racemic) [KETOCONAZOLE] | 4 (≈ 7.53 µM) | 0.007 (≈ 0.0132 µM) | 1 (≈ 1.88 µM) | 1 (≈ 1.88 µM) | 0.007 (≈ 0.0132 µM) | 0.125 (≈ 0.235 µM) | 0.007 (≈ 0.0132 µM) | Toxic | < 40 | 0.06 (≈ 0.113 µM) | 0.007 (≈ 0.0132 µM) | Toxic | 0.007 (≈ 0.0132 µM) | 0.007 (≈ 0.0132 µM) | Active | 0.007 (≈ 0.0132 µM) | < 40 | 0.007 (≈ 0.0132 µM) | 0.007 (≈ 0.0132 µM) |  | inhibition zone (IZ) [17]: Active
6 | CC[C@@H]([C@H](C)O)n1ncn(-c2ccc(N3CCN(c4ccc(OC[C@@H]5CO[C@@](Cn6cncn6)(c6ccc(F)cc6F)C5)cc4)CC3)cc2)c1=O [POSACONAZOLE] | > 64 | 0.03 (≈ 0.0428 µM) | 1 (≈ 1.43 µM) | 1 (≈ 1.43 µM) | 0.007 (≈ 0.00999 µM) | 0.125 (≈ 0.178 µM) | 0.007 (≈ 0.00999 µM) | Toxic | < 40 | 0.125 (≈ 0.178 µM) | 0.007 (≈ 0.00999 µM) | Toxic | 0.015 (≈ 0.0214 µM) | 0.03 (≈ 0.0428 µM) |  | 0.007 (≈ 0.00999 µM) | < 40 | 0.03 (≈ 0.0428 µM) | 0.007 (≈ 0.00999 µM) |  | 

From ChEMBL document CHEMBL4351026, “Antifungal activity, mode of action variability, and subcellular distribution of coumarin-based antifungal azoles” (Eur J Med Chem, 2019)
